High-throughput results as filed in PubChem BioAssay.
Myeloid diff 2 = myeloid differentiation induction; calls only at 10 µM; 1% of 360,000 active; ER-HoxA9 myeloid progenitors, lysozyme-GFP differentiation, flow cytometry;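 active means normalized GFP-positive differentiation at or above the plate's own cutoff, the solvent-only control mean plus 3 SD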;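 further: cells exposed to compound for four days before flow analysis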
MC4R antag cAMP = human MC4R antagonism in cAMP assay; P32245; MC4R-expressing cells, MTII-stimulated cAMP, LANCE TR-FRET; inhibition, % at 6.5 µM; 0.48% of 360,000 active; AID 540295;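 active means inhibition above its plate's cutoff, the mean of tested wells on that plate plus 3 SD, cut at about 29% in these data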;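 further: 0% = Melanotan II alone and 100% = Melanotan II plus saturating MCL0020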
Target sequence (P32245 whole entry, looked up): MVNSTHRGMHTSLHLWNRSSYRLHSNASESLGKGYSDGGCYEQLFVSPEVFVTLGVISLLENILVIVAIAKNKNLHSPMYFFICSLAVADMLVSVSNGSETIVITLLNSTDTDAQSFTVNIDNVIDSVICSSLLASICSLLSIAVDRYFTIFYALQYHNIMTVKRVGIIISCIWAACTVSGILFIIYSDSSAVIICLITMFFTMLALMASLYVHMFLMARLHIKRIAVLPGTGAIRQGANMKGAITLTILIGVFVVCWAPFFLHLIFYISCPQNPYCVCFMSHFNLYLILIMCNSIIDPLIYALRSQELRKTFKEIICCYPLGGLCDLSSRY
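material = U2OS cells stably expressing human melanocortin 4 receptor (MC4R) | also added = Melanotan II challenge | dosing = single nominal compound dose of 6.5 µM | detection = TR-FRET with Eu-cAMP and labeled anti-cAMP, 671 nm | replication = singlicate | timing = compound 30 min, challenge 1 h, detection 1 h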
EBI2 block = EBI2 (human) antagonism | P32249 | EBI2 beta-arrestin recruitment, luminescence, 7a,25-OHC stimulated | inhibition, % at 5 µM | 0.81% of 360,000 active; in the data active means inhibition above about 38%;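 further: enzyme fragment complementation signal reports receptor beta-arrestin coupling in cells; 0% = agonist plus DMSO wells and 100% = wells without agonist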
Target sequence (P32249 whole entry, looked up, the tested form may be a part): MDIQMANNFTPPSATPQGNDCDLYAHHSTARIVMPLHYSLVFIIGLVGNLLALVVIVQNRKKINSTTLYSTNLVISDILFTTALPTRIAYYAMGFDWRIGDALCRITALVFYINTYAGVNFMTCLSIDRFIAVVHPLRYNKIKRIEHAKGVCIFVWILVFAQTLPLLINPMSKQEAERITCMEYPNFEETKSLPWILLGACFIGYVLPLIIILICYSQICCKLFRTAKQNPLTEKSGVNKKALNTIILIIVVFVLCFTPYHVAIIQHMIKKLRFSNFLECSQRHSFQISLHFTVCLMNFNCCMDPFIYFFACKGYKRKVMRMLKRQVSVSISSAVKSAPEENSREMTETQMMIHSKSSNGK
MC4R ag barr = human MC4R agonism via beta-arrestin | U2OS MC4R beta-arrestin complementation, luminescence; percent of melanotan II response, DMSO zero | AID 540308 | activation, % at 8.9 µM | 0.98% of 360,000 active;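 active means activation above a per-plate cutoff, the mean activation of sample wells on that plate plus 3 SD, cut at about 8% in these data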
Granule exo inh = blocks lytic granule exocytosis | 0.66% of 360,000 active | TALL-104 LAMP-1 surface exposure, flow cytometry; cells stimulated with thapsigargin and PMA | AID 651702 | inhibition, % at 10 µM;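 active means inhibition above about 55%, limit read from the data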
EBI2 conf = confirmation of human EBI2 receptor antagonists; EBI2 beta-arrestin luminescence, 7a,25-OHC antagonism; AID 651997; 29% of 2,400 active; shares compounds with EBI2 block; inhibition, % at 5 µM;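 active means inhibition of at least 50%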
EBI2 agonist = counter-screen for EBI2 antagonists: EBI2 agonist activity. shares compounds with EBI2 block. EBI2-expressing cells, agonist mode, luminescence, 60 min; 0% vehicle, 100% 7α,25-dihydroxycholesterol control. activation, % at 5 µM. 2,400 tested, under 10 active. AID 652000;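 active means activation of at least 50%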
bGal cs = counter-screen for EBI2 antagonists: E. coli beta-galactosidase inhibition; shares compounds with EBI2 block; purified beta-galactosidase, luminescent Galacton Star, 15 min; inhibition, % at 5 µM; 1% of 2,400 active; AID 652176;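 active means replicate-average signal at least 3 plate SD below neutral wells, shown as high inhibition, flagging enzyme-inhibiting false positives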;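 further: 0% = DMSO wells with enzyme and 100% = wells lacking enzyme; higher means stronger loss of beta-gal luminescence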
* hit, by the source's call; i = inactive; ? = inconclusive; nt = not tested or not shown; + = active, no number. A selection: hits, their analogues and other compounds. The true share with any hit is near 3.7%.

SMILES	Myeloid diff 2	MC4R antag cAMP	EBI2 block	MC4R ag barr	Granule exo inh	EBI2 conf	EBI2 agonist	bGal cs
CCN1C(=O)c2ccc(C(=O)Nc3ccc4c(c3)OCO4)cc2C1=O	i	0.3	49.2*	-1.5	-2.4	18.7	1.0	-14.7
COc1ccc(NC(=O)c2ccc3c(c2)C(=O)N(CC2CCCO2)C3=O)cc1 (stereo not given)	i	-0.3	79.7*	-0.1	2.9	49.9	0.9	6.9
CCOc1ccc(NC(=O)CN2C(=O)NC(CCc3ccccc3)C2=O)cc1OCC (stereo not given)	i	8.1	-10.8	0.1	-10.7	nt	nt	nt
COc1ccc(S(=O)(=O)Oc2ccc3ccccc3c2)cc1	i	-2.3	-5.2	-0.1	-3.7	nt	nt	nt
O=S(Cc1ccc(Cl)cc1)CC(O)COc1ccc(Cl)cc1 (stereo not given)	i	12.9	75.5*	1.5	-1.2	60.1*	-1.4	-14.8
CCOc1cc(/C=N/NC(=O)COc2nc(C)cc(COC)c2C#N)ccc1O	i	-5.9	61.7*	-1.3	-2.4	35.5	1.5	1.2
C(=C\c1ccccc1)/CN1CCN(C(CCc2ccccc2)c2nnnn2C2CCCC2)CC1 (stereo not given)	i	nt	51.4*	nt	10.2	31.2	3.8	11.8
CCOC(=O)/C(C#N)=C/c1c(Oc2cc(C)cc(C)c2)nc2ccccn2c1=O	i	8.5	50.5*	-1.1	-3.0	34.2	0.8	1.6
CCOC(=O)c1ccc(NC(=O)C(=O)NCc2ccco2)cc1	i	-0.1	-2.8	0.9	-7.1	nt	nt	nt
O=C(COc1ccc(Br)cc1)c1ccc2c(c1)CCCC2	i	5.4	75.2*	-0.5	-1.6	35.5	1.7	2.5
COc1ccc(CC(=O)Oc2ccc(C(C)C)cc2)cc1S(=O)(=O)N1CCOCC1	i	24.0	2.5	-3.2	-5.8	nt	nt	nt
N#Cc1ccc(C(=O)Nc2cc(S(=O)(=O)Nc3ccc(Cl)cc3)ccc2N2CCCCC2)cc1	i	9.7	52.4*	-0.9	13.3	33.4	0.8	3.5
CC(=O)N1N=C(c2ccccc2)CC1c1cn(Cc2ccccc2)c2ccccc12 (stereo not given)	i	6.3	49.4*	-0.4	-1.2	28.9	-0.6	-1.5
Cc1ccc(-c2nnc(N3CCN(C(=O)COc4cccc(C)c4)CC3)c3ccccc23)cc1	+	-1.2	63.1*	-2.0	6.8	31.9	-1.0	-11.9
COc1ccc(S(=O)(=O)N2CCN(C(=O)c3cc(-c4ccccc4OC)n[nH]3)CC2)cc1	i	6.0	62.6*	-0.8	0.6	37.8	1.1	6.8
O=C(/C=C/c1cccc(F)c1)N1CCN(c2ncccn2)CC1	i	0.6	90.4*	-3.6	2.7	69.0*	1.3	-1.2
CN(C(=O)COC(=O)c1cnc(Cl)c(Cl)c1)C1CCS(=O)(=O)C1 (stereo not given)	i	11.5	-3.0	-1.3	-5.1	nt	nt	nt
COc1ccc2cc(C(=O)N3CCN(c4ccccc4F)CC3)[nH]c2c1	?	15.8	65.5*	0.9	0.3	57.7*	1.5	6.6
CCC1Nc2ncnc(N3CCN(c4ccccc4)CC3)c2N(Cc2ccc(C)cc2)C1=O (stereo not given)	i	1.1	45.0*	-3.6	-17.2	53.8*	-2.1	44.5*
O=C(N/N=C/c1cccs1)C(=O)Nc1cccc(Cl)c1	i	-5.6	-16.7	3.5	0.9	nt	nt	nt
O=c1cccc(-c2ccc3ccccc3c2)o1	i	nt	-3.8	nt	-5.4	nt	nt	nt
Cc1ccc(CN2C(=O)C(CC(C)C)Nc3ncnc(N4CCN(c5ccccc5)CC4)c32)cc1 (stereo not given)	i	0.6	14.1	0.8	-0.2	nt	nt	nt
O=C(N/N=C/c1cccc([N+](=O)[O-])c1)c1cccc2cc[nH]c12	i	-3.3	-1.7	-0.2	-1.1	nt	nt	nt
CN(C)C1=NCCN1CCc1cccc(F)c1	i	9.8	-1.2	-2.0	2.8	nt	nt	nt
CCCCCCC1CCC(C(=O)N2CCOCC2)CC1 (stereo not given)	i	3.5	-0.1	-0.3	0.8	nt	nt	nt
SMILES	Myeloid diff 2	MC4R antag cAMP	EBI2 block	MC4R ag barr	Granule exo inh	EBI2 conf	EBI2 agonist	bGal cs
Cn1c(NCCOc2ccccc2Cl)nc2cc(-c3ccc(F)cc3)sc2c1=O	i	12.4	-2.8	0.9	1.0	nt	nt	nt
COc1cccc(C(=O)Nc2ccc(NC(=O)Cc3ccccc3)cc2)c1	i	5.0	66.5*	2.3	0.4	39.9	-0.4	7.6
CCNC(=O)COc1ccc(-c2ccccc2)cc1	i	8.7	3.4	2.5	5.4	nt	nt	nt
COC(=O)c1ccc(Oc2ccc(C(F)(F)F)cn2)cc1	i	0.2	43.5*	1.4	0.2	38.3	1.8	1.2
CCCC(NC(=O)CCc1c(C)c2cc3c(-c4ccccc4)coc3cc2oc1=O)C(=O)O (stereo not given)	i	7.9	-1.7	-0.8	2.2	nt	nt	nt
Cn1nc(C(C)(C)C)cc1C(=O)N1CCCCC1c1cc(C(=O)NCc2ccc(F)cc2)no1 (stereo not given)	i	-1.0	0.1	-1.1	1.3	nt	nt	nt
Cc1ccc(NNC(=O)c2ccc(Cl)cc2)nn1	i	-2.8	0.5	-0.5	1.3	nt	nt	nt
Clc1ccc(-c2csc(NNC3=NCCCCC3)n2)cc1	i	-0.5	6.7	1.5	13.9	nt	nt	nt
O=C(Nc1ccc(F)cc1F)c1ccc(-n2cccn2)nc1	i	-1.2	3.8	-1.4	3.9	nt	nt	nt
COc1cc2oc3cc(C#Cc4ccc(N)cc4)ccc3c(=O)c2cc1OC	i	19.9	14.4	3.7	-0.9	nt	nt	nt
Cc1cccc(OCC(=O)Nc2ccccc2N2CCCCC2)c1C	i	7.5	43.4*	3.0	26.8	10.9	-0.9	-7.6
Cc1ccc(/C=C/C(=O)NC(=S)N2CCN(c3ccc(F)cc3)CC2)cc1	i	9.5	47.7*	1.0	-1.3	21.4	-0.6	-10.3
CCc1ccc(N2CC(C(=O)Nc3cc(C)ccc3F)CC2=O)cc1 (stereo not given)	i	7.3	52.7*	0.6	2.2	46.4	0.2	8.9
Cc1ccc(S(=O)(=O)N2C3CCCCC3O[C@H]2CC(=O)c2cccs2)cc1 (stereo not given in full)	i	nt	3.8	nt	-1.5	nt	nt	nt
CCC1CSC(Nc2ccc(C(=O)/C=C/c3ccc(Br)cc3)cc2)=N1 (stereo not given)	i	-8.8	60.8*	0.4	1.6	54.8*	0.8	1.1
